13 molecules from ChEMBL document CHEMBL3244257, “Effects of deuteration on locomotor activity of amphetamine” (J Med Chem, 1978) can be followed below.

The test system of data set [1] is Mus musculus. Briefly: Induction of spontaneous locomotor activity in Swiss-Webster albino mouse assessed as time required to show activity at 10.6 mg/kg, ip measured every 10 mins in first hour followed by every hour for 5 hrs. In kind it is functional. To be noted: route intraperitoneal. In outline:
(§1)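 Mice weighing 22–24 g, acclimated at least 2 weeks, fed and watered freely until testing, and split into groups of five, each mouse used once. Sulfate salts in normal saline given ip at 0.2 mL/10 g. Controls received saline. Activity was counted as photocell beam interruptions in six-beam circular cages. Tests ran between 11:00 a.m. and 5:00 p.m.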

The nature of data set [2]: Acute toxicity in ip dosed Swiss-Webster mouse measured for 24 hrs. It counts as organism-based. To be noted: in vivo. In outline:
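Groups of mice given three intraperitoneal doses (313, 353 and 394 μM/kg), 14–22 mice per dose, observed for 24 h. LD50 in mg/kg derived from regression dose-response curves by the Litchfield and Wilcoxon method.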

Data set [3] can be described thus: Potency ratio of compound LD50 to protioamphetamine LD50 for ip dosed Swiss-Webster mouse. In kind it is ADME, organism-based. To be noted: in vivo.
Data set [4] concerns Mus musculus. Briefly: Induction of spontaneous locomotor activity in Swiss-Webster albino mouse assessed as time required to show activity at 27.2 umol/kg, ip measured every 10 mins in first hour followed by every hour for 5 hrs. In kind it is functional. In outline: as §1
Data set [5] has as its system Mus musculus. Nature of the data set: Induction of spontaneous locomotor activity in Swiss-Webster albino mouse assessed as total activity AUC at 10.6 mg/kg, ip. In kind it is functional, organism-based. Details: dose 10.6 mg/kg. The settings on record: tested as the 2H-labelled form. A digest of the protocol:
as §1

Data set [6] deals with Mus musculus. Briefly: Induction of spontaneous locomotor activity in Swiss-Webster albino mouse assessed as total activity AUC at 27.2 umol/kg, ip. It counts as functional, organism-based. The settings on record: tested as the 2H-labelled form. In outline: as §1
Data set [7] has as its system Mus musculus. Nature of the data set: Induction of spontaneous locomotor activity in Swiss-Webster albino mouse assessed as total activity AUC at 10 mg/kg, ip. In kind it is functional, organism-based. Also noted: dose 10 mg/kg. A digest of the protocol: as §1
The test system of data set [8] is Mus musculus. Nature of the data set: Induction of spontaneous locomotor activity in Swiss-Webster albino mouse assessed as time required to show activity at 10 mg/kg, ip measured every 10 mins in first hour followed by every hour for 5 hrs. In kind it is functional. The settings on record: route intraperitoneal. In outline:
as §1

With `O=S(=O)(O)O.[2H]c1c([2H])c([2H])c(C([2H])([2H])C([2H])(N)C([2H])([2H])[2H])c([2H])c1[2H]` (racemic), the Time in the data set with Mus musculus [1] is given as 120 min. The LD50 at 24 h in data set [2] was found to be 149 mg/kg. For the same molecule, the selectivity ratio in data set [3] came to 1.2. As to `O=S(=O)(O)O.[2H]c1c([2H])c([2H])c(C([2H])([2H])C(C)N)c([2H])c1[2H]` (racemic), the Time in the data set with Mus musculus [4] is 80 min. In data set [2], this molecule gave an LD50 at 24 h of 140 mg/kg. The selectivity ratio in data set [3] amounted to 1.13. Consider `O=S(=O)(O)O.[2H]C([2H])([2H])C([2H])(N)C([2H])([2H])c1ccccc1` (racemic), for which the Time in the data set with Mus musculus [4] stood at 100 min. Besides, the LD50 at 24 h in data set [2] was 143 mg/kg. Besides, in data set [3], the selectivity ratio was 1.16. Turning to `O=S(=O)(O)O.[2H]C(C)(N)Cc1ccccc1` (racemic), the Time in the data set on Mus musculus [4] is listed as 100 min.

For `O=S(=O)(O)O.[2H]C(c1ccccc1)C(C)N` (racemic), in the data set on Mus musculus [4], the Time amounted to 75 min. On the same count and under the same terms, in the case of `O=S(=O)(O)O.[2H]C(C)(N)C([2H])([2H])c1ccccc1` (racemic) it was 105 min. For `CC(N)Cc1ccccc1` (racemic), the AUC in the data set on Mus musculus [5] came out at 350 cm2. For `CC(N)Cc1ccccc1` (racemic; 2), the AUC in the data set on Mus musculus [6] amounted to 349 cm2. On the same count and under the same terms, the same measure for `CC(N)Cc1ccccc1` (racemic; 3): 367 cm2; for `CC(N)Cc1ccccc1` (racemic; 4): 370 cm2. In the case of `CC(N)Cc1ccccc1` (racemic; 5), the AUC in the data set on Mus musculus [6] worked out at 355 cm2. For the molecule `CC(N)Cc1ccccc1` (racemic; 6), in the data set with Mus musculus [6], the AUC was found to be 374 cm2. With `C[C@H](N)Cc1ccccc1.C[C@H](N)Cc1ccccc1.O=S(=O)(O)O` [DEXTROAMPHETAMINE SULFATE], in the data set with Mus musculus [7], the AUC amounted to 350 cm2. The molecule further came in with a 50% lethal dose (LD50) at 24 h in data set [2] of 123 mg/kg. For the same molecule, the Time with Mus musculus [8] is recorded as 70 min.

As a reminder, the LD50 is the dose expected to kill half of the subjects tested.
